How the values were obtained:
Nucleic Acid = assay: DNA alkylation ability was determined; type: functional; details: Bos taurus
Summary of the method: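 Bulk alkylation of calf thymus DNA. Drug (0.004 mmol) in DMSO was added, sealed and degassed under argon. The mix was reduced by H2 purge over Pd/C until colourless, argon-purged, then held at 30 °C for 24 h. After catalyst removal, DNA was ethanol/ammonium acetate precipitated at −20 °C for 16 h, pelleted, redissolved and reprecipitated.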

[1] = system: Panel melanoma (Carcinoma cell lines); assay: Cytotoxic activity against human melanoma cell lines was determined; type: functional; set-up: unit not given here
Summary of the method: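 Tested in the NCI In Vitro Cell Line Screening Project, 60 human tumour lines. Cytotoxic read-out is LC50, the concentration giving 50% cell kill.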

[2] = system: Panel melanoma (Carcinoma cell lines); assay: Cytostatic activity against human melanoma cell lines was determined; type: functional
Summary of the method: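 Tested in the NCI In Vitro Cell Line Screening Project, 60 human tumour lines. Cytostatic read-outs are GI50 (50% growth inhibition) and TGI (total growth inhibition).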

[3] = molecular target: NAD(P)H dehydrogenase [quinone] 1 (Homo sapiens) (UniProt P15559); assay: Substrate specificity for human DT-diaphorase was determined
NAD(P)H dehydrogenase [quinone] 1 (Homo sapiens), sequence (P15559 whole entry): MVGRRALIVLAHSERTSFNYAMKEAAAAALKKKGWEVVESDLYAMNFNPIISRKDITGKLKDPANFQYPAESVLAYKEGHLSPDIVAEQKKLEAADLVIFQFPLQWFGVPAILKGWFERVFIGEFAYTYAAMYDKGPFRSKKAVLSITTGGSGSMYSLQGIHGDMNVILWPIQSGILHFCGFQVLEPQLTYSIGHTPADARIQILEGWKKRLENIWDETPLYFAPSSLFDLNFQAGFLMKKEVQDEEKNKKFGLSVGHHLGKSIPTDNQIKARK

Row | Structure (SMILES) | DNA alkylation (Nucleic Acid) | LC50 [1] | log GI50 range [2] | log TGI range [2] | k cat/Km [3]
1 | CCC(=O)NC1CCn2c1nc1c2C(=O)C(C)=C(N2CC2)C1=O (stereo not given) | 0% | – | – | – | –
2 | CCCCC(=O)NC1CCn2c1nc1c2C(=O)C(C)=C(N2CC2)C1=O (stereo not given) | 9% | – | – | – | –
3 | CC1=C(N2CC2)C(=O)c2nc3n(c2C1=O)CCC3N (stereo not given) | 100% | – | – | – | –
4 | CC1=C(N2CC2)C(=O)c2nc3n(c2C1=O)CCC3NC(=O)c1ccnc2ccccc12 (stereo not given) | 10% | – | – | – | –
5 | CC1=C(N2CC2)C(=O)c2nc3n(c2C1=O)CCC3NC(=O)c1cccnc1 (stereo not given) | 20% | – | – | – | –
6 | CC1=C(N2CC2)C(=O)c2nc3n(c2C1=O)CC[C@@H]3NC(=O)[C@@H](Cc1ccccc1)NC(=O)[C@H](N)Cc1ccccc1 | – | 4 | 2.42 | 4 | –
7 | CC1=C(N2CC2)C(=O)c2nc3n(c2C1=O)CCC3NC(=O)c1ccncc1 (stereo not given) | 79% | 2.35 | 1.96 | 2.5 | 0.00033 M⁻¹ s⁻¹
8 | CC1=C(N2CC2)C(=O)c2nc3n(c2C1=O)CC[C@@H]3NC(=O)C1CCCN1 (stereo not given in full) | – | 2.27 | 3.34 | 2.8 | –
9 | CC1=C(N2CC2)C(=O)c2nc3n(c2C1=O)CC[C@@H]3NC(=O)[C@H](N)Cc1ccccc1 | – | 4 | 1.69 | 4 | –
10 | CC1=C(N2CC2)C(=O)c2nc3n(c2C1=O)CCC3NC(=O)Cc1ccncc1 (stereo not given) | 35% | – | – | – | –
